Test results published in ChEMBL document CHEMBL4020842, “Discovery of N1-(4-((7-Cyclopentyl-6-(dimethylcarbamoyl)-7 H-pyrrolo[2,3- d]pyrimidin-2-yl)amino)phenyl)- N8-hydroxyoctanediamide as a Novel Inhibitor Targeting Cyclin-dependent Kinase 4/9 (CDK4/9) and Histone Deacetlyase1 (HDAC1) against Malignant Cancer” (J Med Chem, 2018).
pIC50: −log10 of the molar value. Converted amounts (≈) assume the structure as drawn. The source made the active and inactive calls. The calls are words filed in the database; no cut-off is given here.

Legend:
Aurora kinase A = Aurora kinase A (Homo sapiens, UniProt O14965); assay: Inhibition of recombinant human full length C-terminal 6His-tagged Aurora-A expressed in baculovirus infected sf21 cells using kemptide substrate in presence of [gamma33P]ATP after 10 mins by scintillation counting method
MDA-MB-231 [1] = assay: Induction of apoptosis in human MDA-MB-231 cells assessed as late apoptotic cells at 1 uM after 48 hrs by annexin V-FITC/propidium iodide staining based flow cytometry (reference value: 1.53%); format: functional
HepG2 [2] = assay: Induction of apoptosis in human HepG2 cells assessed as late apoptotic cells at 1 uM after 48 hrs by annexin V-FITC/propidium iodide staining based flow cytometry (reference value: 0.64%); format: functional
HepG2 [3] = assay: Cytotoxicity against human HepG2 cells assessed as reduction in cell viability after 72 hrs by CCK8 assay; format: functional, cell-based; details: HepG2, 72 h
NCI-H460 [4] = assay: Induction of apoptosis in human NCI-H460 cells assessed as reduction in Bcl2 protein expression after 48 hrs by Western blot method; format: functional, cell-based
Method in brief: (§1)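 Cells were treated with or without test agent, alongside a control, for 48h. They were then lysed and analysed by Western blot for Bcl-2 protein and cleaved caspase 3.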

Histone deacetylase 1 = Histone deacetylase 1 (Homo sapiens, UniProt Q13547); assay: Inhibition of HDAC1 in human MDA-MB-231 cells assessed as increase in p53 phosphorylation at Ser15 residue at 1 to 5 uM after 48 hrs by Western blot method; format: cell-based
NCI-H460 [5] = assay: Cell cycle arrest in human NCI-H460 cells assessed as accumulation at G2 phase at 2.5 to 10 uM after 24 hrs by propidium iodide staining based flow cytometry; format: functional
Method in brief: (§2)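 Cells were exposed for 24 h to a range of concentrations (625 nM, 2.5 and 10 µM), with DMSO vehicle as control. They were then stained with propidium iodide and analysed by flow cytometry to obtain the percentages of cells in G0/G1, S and G2 phases.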

[6] = molecular target: Cyclin-dependent kinase 2/cyclin E1 (Homo sapiens) (UniProt P24864+P24941); assay: Inhibition of recombinant human full length C-terminal 6His-tagged CDK2/N-terminal GST-tagged Cyclin-E co-expressed in baculovirus infected sf21 cells at 1 uM using histone H1 substrate in presence of [gamma33P]ATP after 10 mins by scintillation counting method relative to control
T47D [7] = assay: Induction of apoptosis in human T47D cells assessed as late apoptotic cells at 1 uM after 48 hrs by annexin V-FITC/propidium iodide staining based flow cytometry (reference value: 6.16%); format: functional
T47D [8] = assay: Induction of apoptosis in human T47D cells assessed as early apoptotic cells at 10 uM after 48 hrs by annexin V-FITC/propidium iodide staining based flow cytometry (reference value: 7.7%); format: functional
NCI-H460 [9] = assay: Induction of apoptosis in human NCI-H460 cells assessed as late apoptotic cells at 10 uM after 48 hrs by annexin V-FITC/propidium iodide staining based flow cytometry (reference value: 1.29%); format: functional
[10] = Tmax in Sprague-Dawley rat at 20 mg/kg, ip administered as single dose by HPLC analysis; format: ADME, organism-based; details: in vivo
[11] = MRT (0 to infinity) in Sprague-Dawley rat at 20 mg/kg, iv administered as single dose by HPLC analysis; format: ADME, organism-based; details: in vivo
Hep 3B2 [12] = assay: Induction of apoptosis in human Hep3B cells assessed as early apoptotic cells at 10 uM after 48 hrs by annexin V-FITC/propidium iodide staining based flow cytometry (reference value: 1.91%); format: functional
LIM domain kinase 1 = LIM domain kinase 1 (Homo sapiens, UniProt P53667); assay: Inhibition of recombinant human N-terminal His6-tagged LIMK1 (285 to 638 residues) expressed in baculovirus infected sf21 cells
HepG2 [13] = assay: Induction of apoptosis in human HepG2 cells assessed as reduction in Bcl2 protein expression after 48 hrs by Western blot method; format: functional, cell-based; method in brief: as §1
[14] = Aqueous solubility in pH 7.4 PBS buffer at 1 mg sonicated for 24 hrs and incubated under unstirred condition for 24 hrs by HPLC method; format: physicochemical
Hep 3B2 [15] = assay: Induction of apoptosis in human Hep3B cells assessed as necrotic cells at 5 uM after 48 hrs by annexin V-FITC/propidium iodide staining based flow cytometry (reference value: 4.97%); format: functional
NCI-H460 [16] = assay: Cell cycle arrest in human NCI-H460 cells assessed as accumulation at G0/G1 phase at 625 nM after 24 hrs by propidium iodide staining based flow cytometry; format: functional; method in brief: as §2
NCI-H460 [17] = assay: Downregulation of Cyclin-D1 protein expression in human NCI-H460 cells after 48 hrs by Western blot method; format: functional, cell-based
Method in brief: (§3)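 Treated cells were lysed and CDK4 and cyclin D1 protein levels were assessed by Western blot.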

Mus musculus = assay: Toxicity in Balb/c mouse assessed as weight loss at 45 to 130 mg/kg, ip for 16 consecutive days; format: organism-based; details: in vivo
[18] = molecular target: CDK6/cyclin D3 (Homo sapiens) (UniProt P30281+Q00534); assay: Inhibition of recombinant human full length N-terminal 6His-tagged CDK6/N-terminal GST-tagged Cyclin-D3 co-expressed in sf21 cells at 1 uM using histone H1 substrate in presence of [gamma33P]ATP after 10 mins by scintillation counting method relative to control
[19] = molecular target: Cyclin-dependent kinase 5/CDK5 activator 1 (Homo sapiens) (UniProt Q00535+Q15078); assay: Inhibition of recombinant human full length N-terminal 6His-tagged CDK5/N-terminal GST-tagged p25 co-expressed in baculovirus infected sf21 cells at 1 uM using histone H1 substrate in presence of [gamma33P]ATP after 10 mins by scintillation counting method relative to control
[20] = AUC (0 to infinity) in Sprague-Dawley rat at 20 mg/kg, po administered as single dose by HPLC analysis; format: ADME, organism-based; parameters: dose 20 mg/kg, time infinity, route oral; details: in vivo
MDA-MB-231 [21] = assay: Induction of apoptosis in human MDA-MB-231 cells assessed as early apoptotic cells at 10 uM after 48 hrs by annexin V-FITC/propidium iodide staining based flow cytometry (reference value: 0.4%); format: functional
A549 [22] = assay: Induction of apoptosis in human A549 cells after 48 hrs by annexin V-FITC/propidium iodide staining based flow cytometry; format: functional, cell-based
A549 [23] = assay: Downregulation of Cyclin-D1 protein expression in human A549 cells after 48 hrs by Western blot method; format: functional, cell-based; method in brief: as §3
[24] = Clearance in Sprague-Dawley rat at 20 mg/kg, po administered as single dose by HPLC analysis; format: ADME, organism-based; details: in vivo
CDK4/CDK9 (Homo sapiens) = CDK4/CDK9 (Homo sapiens) (UniProt P11802+P50750); assay: Inhibition of CDK4/CDK9 in human MDA-MB-231 cells assessed as reduction in Rb phosphorylation at Ser807/811 residues at 1 uM after 48 hrs by Western blot method; format: cell-based
NCI-H460 [25] = assay: Induction of apoptosis in human NCI-H460 cells assessed as necrotic cells at 1 uM after 48 hrs by annexin V-FITC/propidium iodide staining based flow cytometry (reference value: 1.34%); format: functional
[26] = molecular target: CDK2/Cyclin A2 (Homo sapiens) (UniProt P24941+P20248); assay: Inhibition of recombinant human full length C-terminal 6His-tagged CDK2/N-terminal GST-tagged Cyclin-A co-expressed in baculovirus infected sf21 cells at 1 uM relative to control

Chain of Cyclin-dependent kinase 5/CDK5 activator 1 (Homo sapiens) (Q00535 whole entry): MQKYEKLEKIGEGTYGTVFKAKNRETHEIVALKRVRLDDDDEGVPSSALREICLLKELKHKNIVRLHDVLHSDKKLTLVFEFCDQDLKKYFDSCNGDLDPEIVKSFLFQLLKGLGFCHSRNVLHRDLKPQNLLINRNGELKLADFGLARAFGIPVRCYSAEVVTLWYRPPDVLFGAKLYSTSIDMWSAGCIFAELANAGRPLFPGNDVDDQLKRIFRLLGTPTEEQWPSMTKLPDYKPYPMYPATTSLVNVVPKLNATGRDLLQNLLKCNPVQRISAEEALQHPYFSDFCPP
Chain of Cyclin-dependent kinase 5/CDK5 activator 1 (Homo sapiens) (Q15078 99-307 partner limits assumed): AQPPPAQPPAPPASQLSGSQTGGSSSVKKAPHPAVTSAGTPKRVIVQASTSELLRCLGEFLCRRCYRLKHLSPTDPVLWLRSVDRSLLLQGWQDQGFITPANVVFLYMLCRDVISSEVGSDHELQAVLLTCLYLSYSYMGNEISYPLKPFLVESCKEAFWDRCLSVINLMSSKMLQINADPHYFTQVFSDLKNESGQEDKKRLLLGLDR
Chain of LIM domain kinase 1 (P53667 whole entry, the tested form may be a part): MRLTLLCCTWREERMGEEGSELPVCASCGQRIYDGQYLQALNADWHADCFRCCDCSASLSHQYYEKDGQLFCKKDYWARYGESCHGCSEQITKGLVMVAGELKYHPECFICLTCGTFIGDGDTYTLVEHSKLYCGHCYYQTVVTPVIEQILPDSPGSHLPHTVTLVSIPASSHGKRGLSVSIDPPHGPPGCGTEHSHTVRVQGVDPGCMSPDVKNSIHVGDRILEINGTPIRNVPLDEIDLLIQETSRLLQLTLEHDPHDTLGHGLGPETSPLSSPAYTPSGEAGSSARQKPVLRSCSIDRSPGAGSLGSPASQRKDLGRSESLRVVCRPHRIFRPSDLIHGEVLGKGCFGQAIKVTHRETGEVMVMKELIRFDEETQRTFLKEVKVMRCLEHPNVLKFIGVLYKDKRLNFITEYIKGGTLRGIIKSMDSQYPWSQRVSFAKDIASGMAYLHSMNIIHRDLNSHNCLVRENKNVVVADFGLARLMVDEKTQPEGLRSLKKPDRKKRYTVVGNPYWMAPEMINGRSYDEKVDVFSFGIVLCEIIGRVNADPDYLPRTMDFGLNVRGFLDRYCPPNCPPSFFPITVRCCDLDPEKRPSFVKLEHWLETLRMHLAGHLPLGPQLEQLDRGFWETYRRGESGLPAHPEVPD
Chain of Aurora kinase A (O14965 whole entry): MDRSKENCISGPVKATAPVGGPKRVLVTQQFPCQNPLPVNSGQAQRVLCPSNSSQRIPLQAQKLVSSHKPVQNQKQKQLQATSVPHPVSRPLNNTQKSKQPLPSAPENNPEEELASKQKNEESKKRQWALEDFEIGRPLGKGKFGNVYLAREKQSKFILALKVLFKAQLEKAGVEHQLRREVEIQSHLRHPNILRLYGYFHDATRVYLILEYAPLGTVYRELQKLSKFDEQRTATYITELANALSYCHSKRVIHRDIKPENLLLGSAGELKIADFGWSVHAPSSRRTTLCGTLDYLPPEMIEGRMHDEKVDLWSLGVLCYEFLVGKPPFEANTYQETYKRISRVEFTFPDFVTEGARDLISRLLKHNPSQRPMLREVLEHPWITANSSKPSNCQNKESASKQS
Chain of CDK4/CDK9 (Homo sapiens) (P11802 whole entry, looked up): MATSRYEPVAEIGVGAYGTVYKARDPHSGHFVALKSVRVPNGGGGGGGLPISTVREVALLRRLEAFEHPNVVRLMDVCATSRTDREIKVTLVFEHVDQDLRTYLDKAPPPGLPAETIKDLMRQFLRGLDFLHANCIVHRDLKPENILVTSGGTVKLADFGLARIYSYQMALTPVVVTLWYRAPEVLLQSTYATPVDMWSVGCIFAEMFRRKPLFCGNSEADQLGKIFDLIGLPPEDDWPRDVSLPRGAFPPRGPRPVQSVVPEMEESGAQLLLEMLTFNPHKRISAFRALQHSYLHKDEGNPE
Chain of CDK4/CDK9 (Homo sapiens) (P50750 whole entry, looked up): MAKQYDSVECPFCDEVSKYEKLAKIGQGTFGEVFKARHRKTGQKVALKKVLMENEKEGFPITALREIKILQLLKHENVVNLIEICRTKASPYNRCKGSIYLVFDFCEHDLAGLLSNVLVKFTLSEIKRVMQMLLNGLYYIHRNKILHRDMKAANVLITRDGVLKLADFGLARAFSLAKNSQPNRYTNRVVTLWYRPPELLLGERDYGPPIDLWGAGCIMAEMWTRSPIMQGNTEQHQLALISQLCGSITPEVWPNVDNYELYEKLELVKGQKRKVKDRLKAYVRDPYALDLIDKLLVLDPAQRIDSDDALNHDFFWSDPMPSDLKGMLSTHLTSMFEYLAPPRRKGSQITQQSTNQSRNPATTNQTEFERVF
Chain of Histone deacetylase 1 (Q13547 whole entry): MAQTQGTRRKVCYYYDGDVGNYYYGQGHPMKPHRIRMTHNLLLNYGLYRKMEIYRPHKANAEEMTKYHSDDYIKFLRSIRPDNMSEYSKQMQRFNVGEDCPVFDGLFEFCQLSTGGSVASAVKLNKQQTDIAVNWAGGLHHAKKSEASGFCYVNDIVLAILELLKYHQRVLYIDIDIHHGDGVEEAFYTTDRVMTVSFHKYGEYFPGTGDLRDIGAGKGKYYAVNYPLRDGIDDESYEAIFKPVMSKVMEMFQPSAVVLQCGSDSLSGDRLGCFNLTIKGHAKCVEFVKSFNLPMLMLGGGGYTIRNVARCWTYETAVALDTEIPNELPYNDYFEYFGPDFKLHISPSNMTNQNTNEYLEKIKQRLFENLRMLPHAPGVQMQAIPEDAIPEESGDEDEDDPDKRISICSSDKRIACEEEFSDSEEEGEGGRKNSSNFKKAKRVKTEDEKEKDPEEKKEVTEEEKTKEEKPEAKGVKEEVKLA

## CN(C)C(=O)c1cc2cnc(Nc3ccc(NC(=O)CCCCCCC(=O)NO)cc3)nc2n1C1CCCC1
Aurora kinase A
  pIC50: 7.92
MDA-MB-231 [1]
  Activity: 1.97%
HepG2 [2]
  Activity: 6.07%
HepG2 [3]
  pIC50: 5.47
NCI-H460 [4]
  Activity: Active
Histone deacetylase 1
  inhibition: Active
NCI-H460 [5]
  Activity: Active
[6]
  inhibition: 66%
T47D [7]
  Activity: 6.48%
T47D [8]
  Activity: 37.1%
NCI-H460 [9]
  Activity: 10.9%
[10]
  Tmax: 0.262 h
[11]
  MRT inf: 14.1 h
Hep 3B2 [12]
  Activity: 8.15%
LIM domain kinase 1
  pIC50: 7.36
HepG2 [13]
  Activity: Active
[14]
  solubility at 24 h: 0.35 µg/mL (≈ 0.653 µM)
Hep 3B2 [15]
  Activity: 2.08%
NCI-H460 [16]
  Activity: Active
NCI-H460 [17]
  Activity: Dose-dependent effect
Mus musculus
  Activity: Non-Toxic
[18]
  inhibition: 70%
[19]
  inhibition: 78%
[20]
  AUC(0-inf): 1130 ng·h/mL
MDA-MB-231 [21]
  Activity: 5.09%
A549 [22]
  Activity: Dose-dependent effect
A549 [23]
  Activity: Dose-dependent effect
[24]
  CL/F: 344 mL/min/kg
CDK4/CDK9 (Homo sapiens)
  inhibition: Active
NCI-H460 [25]
  Activity: 1.25%
[26]
  inhibition: 71%
